In data set [1] the test system is SK-BR-3. The data set is described as follows: Cytotoxicity against human SKBR3 cells assessed as cell viability 1 to 400 uM after 72 hrs by MTS assay. Type of data set: functional, cell-based. The method, boiled down: (§1)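 SKBR3 (HER2+ breast cancer) cells exposed to compound for 72 h; number of metabolically active cells read by MTS tetrazolium reduction. Values are means of duplicate wells.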
In general terms: Formazan colour is commonly taken as a measure of viable cells.

The test system of another data set is Canavalia ensiformis. The experiment in a line: Inhibition of jack beans alpha-mannosidase.
Data set [2] deals with Jurkat. The data set is described as follows: Induction of apoptosis in human Jurkat cells assessed as late apoptotic cells at 10 uM after 24 hrs by annexin V-7AAD double staining based flow cytometric analysis. Type of data set: functional. In short, it runs like this: (§2)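 JURKAT cells treated with compound. Apoptosis quantified by annexin-V/7-AAD staining and flow cytometry: early apoptotic = annexin V+7AAD−, late = annexin V+7AAD+. At 10 µM, a time course of cell death was also run.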

For data set [3], the system named is SK-BR-3. The data set is described as follows: Cytotoxicity in human SKBR3 cells assessed as increase in intracellular vacuolization after 6 to 12 hrs. In kind it is functional, cell-based.
Data set [4] concerns Jurkat. The data set is described as follows: Induction of apoptosis in human Jurkat cells assessed as early apoptotic cells at 10 uM after 24 hrs by annexin V based flow cytometric analysis. In kind it is functional. In short, it runs like this:
as §2

In data set [5] the test system is SK-BR-3. The experiment in a line: Induction of apoptosis in human SKBR3 cells assessed as hypodiploid cell nuclei appearance after 24 hrs by annexin-V propidium iodide based flow cytometric analysis. Type of data set: functional. The method, boiled down: (§3)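 SKBR3 cells treated with compound, then cell-cycle distribution examined (G0/G1 and S fractions); at higher concentrations DNA fragmentation and hypodiploid nuclei scored. Described as preliminary assays.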
A general note: A flow cytometer gives signals particle by particle.

Data set [6] relates to SK-BR-3. The data set is described as follows: Cell cycle arrest in human SKBR3 cells assessed as reduction in S phase after 24 hrs by FITC-conjugated annexin-V propidium iodide based flow cytometric analysis. In kind it is functional. The method, boiled down: as §3
In data set [7] the test system is SK-BR-3. The data set is described as follows: Induction of apoptosis in human SKBR3 cells assessed as DNA fragmentation after 24 hrs by annexin-V propidium iodide based flow cytometric analysis. In kind it is functional, cell-based. The method, boiled down:
as §3

A short description of data set [8]: Induction of apoptosis in human CD34-positive and CD38-deficient hematopoietic progenitor cells assessed as early apoptotic cells at 10 uM after 24 hrs by annexin V based flow cytometric analysis.
The test system of data set [9] is SK-BR-3. The experiment in a line: Cytotoxicity against human SKBR3 cells after 72 hrs by MTS assay. Type of data set: functional, cell-based. The method, boiled down: as §1
A short description of data set [10]: Induction of apoptosis in human CD34-positive and CD38-deficient hematopoietic progenitor cells assessed as late apoptotic cells at 10 uM after 24 hrs by annexin V-7AAD double staining based flow cytometric analysis.
In data set [11] the test system is Jurkat. The data set is described as follows: Induction of apoptosis in human Jurkat cells assessed as cell death at 10 uM after 24 hrs by annexin V-7AAD double staining based flow cytometric analysis. In kind it is functional. In short, it runs like this:
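Jurkat T-ALL cells exposed to 10 µM for 24 h (time-course series). Apoptosis quantified by annexin V and 7-AAD staining with flow cytometry. Early apoptotic = annexin V+/7AAD−, late apoptotic = annexin V+/7AAD+. Viability monitored in parallel by trypan blue exclusion. Values given as percent cell death.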

Data set [12] can be described thus: Induction of apoptosis in human CD34-positive and CD38-deficient hematopoietic progenitor cells assessed as cell death at 10 uM after 24 hrs by annexin V-7AAD double staining based flow cytometric analysis.
Data set [13] deals with SK-BR-3. The data set is described as follows: Cell cycle arrest in human SKBR3 cells assessed as accumulation in G0/G1 phase after 24 hrs by FITC-conjugated annexin-V propidium iodide based flow cytometric analysis. Type of data set: functional. The method, boiled down: as §3
In data set [14] the test system is Jurkat. The experiment in a line: Cytotoxicity against human Jurkat cells by trypan blue assay. Type of data set: functional, cell-based. The method, boiled down:
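JURKAT cells exposed to compound; viability monitored by Trypan blue exclusion.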

The test system of data set [15] is Jurkat. The data set is described as follows: Induction of apoptosis in human Jurkat cells assessed as cell death at 10 uM by annexin V-7AAD double staining based flow cytometric analysis. As to conditions: TDE = time-dependent effect. In kind it is functional. The method, boiled down: as §2
Data set [16] concerns SK-BR-3. The data set is described as follows: Cytotoxicity against human SKBR3 cells assessed as cell death at 6.25 uM after 72 hrs by MTS assay. Type of data set: functional, cell-based.
Data set [17] is described as follows: Cytotoxicity against mouse BA/F3 cells expressing tyrosine kinase at <10 uM after 48 hrs by resazurin reduction assay. As to conditions: baf3, 48 h. In kind it is cell-based. In short, it runs like this:
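15 Ba/F3 models, each proliferating through engineered expression of a specific tyrosine kinase. Compound incubated 48 h at concentrations below 10 µM, read by resazurin reduction. 9-point IC50 curves in three independent experiments.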
Background: Resazurin is reduced to fluorescent resorufin, in cell work by metabolically active cells.

For the next data set, the system named is PBMC. The experiment in a line: Induction of apoptosis in PBMC at 10 uM after 24 hrs by annexin-V and 7AAD double staining based flow cytometric analysis. Type of data set: cell-based.
Data set [18] deals with Jurkat. The experiment in a line: Induction of apoptosis in human Jurkat cells assessed as cell death at 100 uM after 24 hrs by annexin V-7AAD double staining based flow cytometric analysis. In kind it is functional. In short, it runs like this: as §2

Calls of active or inactive are those of the source. The rule behind the calls is not given here.

For orientation: IC50 means the midpoint of a concentration-inhibition curve.

Regarding `O[C@H]1[C@@H](O)CN[C@@H]1COCc1ccccc1`, the result in the data set with SK-BR-3 [1] was inactive. Further, the Inhibition activity result in the data set with Canavalia ensiformis was “inactive”.

As to `CCCCCCCC/C=C\CCCCCCCCOC[C@H]1NC[C@H](O)[C@@H]1O`, the Activity in the data set on Jurkat [2] stood at 60%; in the data set with Jurkat [4] it was 40%; in [8] it was 20%; in [10], 40%; with Jurkat [11], 100%; in [12] it was 60%. Further, the Activity entry with Jurkat [15] is “tde”; in data set [17], “Non-toxic”. Further, the outcome in the data set with SK-BR-3 [3], in the data set on SK-BR-3 [5], in the data set with SK-BR-3 [6], with SK-BR-3 [7], with SK-BR-3 [13] and with SK-BR-3 [16] was Active. Besides, the 50% inhibitory concentration (IC50) in the data set on SK-BR-3 [9] (SK-BR-3, 72 h) was found to be 2 µM; with Jurkat [14] it was 8 µM.

Turning to `CCCCCCCOC[C@H]1NC[C@H](O)[C@@H]1O`, the outcome with SK-BR-3 [1] was inactive. Also, the Inhibition activity entry with Canavalia ensiformis is “inactive”.

For `CCCCCCCCCCCCCCCCCCOC[C@H]1NC[C@H](O)[C@@H]1O`, the outcome with SK-BR-3 [1] and with SK-BR-3 [9] was Active. Further, the Inhibition activity entry in the data set on Canavalia ensiformis is “inactive”.

In the case of `CCCCCC/C=C\CCCCCCCCOC[C@H]1NC[C@H](O)[C@@H]1O`, the result in the data set on SK-BR-3 [1] and with SK-BR-3 [9] was Active. The Inhibition activity result in the data set on Canavalia ensiformis was “inactive”.

Regarding `CCCCCCCCCCCCCCOC[C@H]1NC[C@H](O)[C@@H]1O`, the Inhibition activity entry in the data set on Canavalia ensiformis was “inactive”.

Take `CC/C=C\C/C=C\C/C=C\CCCCCCCCOC[C@H]1NC[C@H](O)[C@@H]1O`: the outcome in the data set on SK-BR-3 [1] and in the data set on SK-BR-3 [9] was Active. For the same compound, the Inhibition activity entry in the data set on Canavalia ensiformis is “inactive”.

Turning to `C=CCCCOC[C@H]1NC[C@H](O)[C@@H]1O`, in the data set with Canavalia ensiformis, the Inhibition activity result was “inactive”.

As for `CCCCCCCCCCOC[C@H]1NC[C@H](O)[C@@H]1O`, the result with SK-BR-3 [1] and with SK-BR-3 [9] was Active. Besides, in the data set on Canavalia ensiformis, the Inhibition activity result is “inactive”.

`OC[C@H]1NC[C@H](O)[C@@H]1O` [IMINORIBITOL]: the Activity entry in the data set with PBMC is reported as “Non-toxic”. Moreover, the result with SK-BR-3 [1], with Jurkat [11] and in the data set with Jurkat [14] was inactive.

For the compound `CCCCCOC[C@H]1NC[C@H](O)[C@@H]1O`, the Inhibition activity result with Canavalia ensiformis was “inactive”.

For `O[C@H]1[C@@H](O)CN[C@@H]1COCc1ccc(-c2ccccc2)cc1`, the result in the data set on SK-BR-3 [1] and in the data set on Jurkat [18] was Active. For the same compound, in the data set on Canavalia ensiformis, the Inhibition activity result was “Active”.

As for `CCCCC/C=C\C/C=C\CCCCCCCCOC[C@H]1NC[C@H](O)[C@@H]1O`, the outcome in the data set with SK-BR-3 [1] and in the data set on SK-BR-3 [9] was Active. Moreover, the Inhibition activity result with Canavalia ensiformis is “inactive”.

Source of the values: ChEMBL document CHEMBL1926638, “Anti-cancer activity of 5-O-alkyl 1,4-imino-1,4-dideoxyribitols” (Bioorg Med Chem, 2011).
